Source: PubChem BioAssay
This is a sample that favours compounds with a hit; in the whole collection about 4.9% have one here.
STAT1 act: STAT1 signaling activators, primary screen, cell-based, HTS, luciferase reporter. NIH 3T3 STAT1-luciferase reporter, IFN-gamma, luminescence; 100% = IFN-gamma alone, no compound. activation (% of control), % at 5.5 µM. 2.6% of 200,000 active. AID 932, 2007;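 active = activation above the screen-wide mean activation plus 3 SD, cut at about 130% in these data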;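 note: raw ratio to IFN-gamma control signal so 100% means no change and 0% no light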
STAT3 act: IL-6 driven STAT3 reporter potentiators, primary screen, U3A cells, luciferase, luminescence, MLSCN library; IL-6 STAT3-luciferase reporter; 100% = signal with IL-6 EC80 alone; activation (% of control), % at 5.6 µM; 0.91% of 190,000 active;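 active = activation above the screen-wide mean of compound activation plus 3 SD, cut at about 130% in these data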;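 note: 0% = background luminescence of wells with medium and substrate only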
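Test system: human U3A cells carrying STAT3-luciferase construct; control set: IL-6-only wells as 100% reference; timing: compound pre-incubation 1 h before IL-6, then 6 h stimulation at 37 °C; also added: IL-6 stimulus at 33 ng/mL final; evaluation: % activation versus median of IL-6-stimulated wells; detection: reporter luminescence signal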
APP 5'UTR act: activators of APP 5'UTR luciferase reporter, primary screen, SH-SY5Y cells; SH-SY5Y APP 5'UTR luciferase reporter, luminescence; zero percent = DMSO vehicle wells; activation, % at 2 µM; 1% of 190,000 active; AID 1276, 2008;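 active = activation above a set limit, based on mean plus 3 SD of controls, cut at about 140% in these data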
NF-kB neuron act: activators of NF-kB expression in neurons, primary screen, cell-based, HTS. human neuronal cells, NF-kB reporter expression; hits give high values. fold change at 12.5 µM. 1.6% of 190,000 active. AID 1239, 2008; in the data active = fold change above about 3.3
STAT1 inh: STAT1 signaling inhibitors, primary screen, cell-based, HTS, luciferase reporter; NIH 3T3 STAT1-luciferase reporter, IFN-gamma, luminescence; 0.35% of 200,000 active; inhibition, % at 5.5 µM;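 active = inhibition above a set limit, the mean inhibition across all tested compounds plus 3 SD, cut at about 34% in these data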;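 note: 0% = IFN-gamma with DMSO and 100% = IFN-gamma with 300 µM nifuroxazide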
STAT3 inh: IL-6 driven STAT3 reporter inhibitors, primary screen, U3A cells, luciferase, luminescence, MLSCN library | inhibition, % at 5.5 µM | IL-6 STAT3-luciferase reporter; host cell line lacks STAT1 | 0.89% of 190,000 active | AID 862, 2007;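 active = inhibition above the mean inhibition across all screened compounds plus 3 SD, cut at about 44% in these data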;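 note: 0% = DMSO only wells and 100% = 100 µM nifuroxazide control wells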
Numbers without * were called inactive; . = no result given.

SMILES	STAT1 act	STAT3 act	APP 5'UTR act	NF-kB neuron act	STAT1 inh	STAT3 inh
N=C1C(c2nc3ccccc3s2)=C(O)CN1c1ccccc1	149.0*	103.1	17.4	1.61	-55.0	3.8
Cc1ccc(CNc2ccc3c(c2)ncn3C)cc1	139.1*	112.0	106.7	3.27	-42.5	-9.2
CC(C)CN(C)C(=O)CCc1nnc(Cc2cccc(C(F)(F)F)c2)o1	133.2*	101.7	66.0	2.1	-38.6	2.4
CS(=O)(=O)Nc1ccc(C2=NN(S(C)(=O)=O)C(c3ccc4c(c3)OCO4)C2)cc1 (configuration not stated)	143.4*	115.5	65.5	2.31	-48.5	-15.6
c1ccc(CCc2nc(-c3ccccc3)no2)cc1	133.9*	92.9	17.7	1.75	-37.0	11.9
C=C(C)CSc1[nH]c(=O)cc(C)c1C#N	112.2	97.7	12.2	1.13	-15.2	5.1
Cn1c(=O)n(C)c2cc(NC(=O)c3cc4ccccc4o3)ccc21	99.6	85.4	21.4	0.63	0.5	21.7
O=C(Oc1ccc(Cl)c2cccnc12)C12CC3CC(CC(C3)C1)C2	108.2	91.8	9.8	1.22	-9.1	14.2
Cc1ccc(N/C(N)=N/c2nc(CSc3nnc(C)s3)cc(=O)[nH]2)c(C)c1	94.8	135.3*	-93.4	3.15	4.8	-24.7
Cc1cc(C)n(CC(O)COc2ccccc2)n1 (configuration not stated)	102.4	83.3	-11.3	1.3	-2.6	23.1
c1ccc(CCc2ccccc2-c2nc(-c3cccnc3)no2)cc1	96.6	92.2	.	0.85	-1.4	12.2
O=c1[nH]c(=O)n(Cc2ccco2)c2c1C(C(F)(F)F)(C(F)(F)F)N=C(c1ccc(F)cc1)N2	58.7	60.3	-32.6	0.99	44.9*	50.6*
CC(=O)Nc1ccc(OC(=O)c2ccc(Br)c([N+](=O)[O-])c2)cc1	86.2	102.3	-26.5	0.91	13.2	-0.4
O=C(NC(=S)NCc1cccnc1)c1cc2ccccc2o1	104.7	95.6	-14.6	1.19	-3.2	10.0
O=C(Nc1ccccc1)OCCOc1ccccc1	132.5*	97.5	87.5	4.48*	-35.8	7.6
CC(C)Cc1ccc(/C=C/C(=O)N2CCCCC2)cc1	139.1*	109.5	85.9	4.18*	-42.1	-4.8
COc1ccc(OC)c(-c2cc(C(=O)NCc3ccc(Cl)cc3)no2)c1	108.9	91.3	-1.1	1.07	-11.9	17.7
CCc1sc(NC(=O)CCC(=O)O)nc1-c1cc2ccccc2oc1=O	93.5	110.0	11.3	1.1	7.5	-5.0
Cc1ccc(Nc2nc3ccccc3[nH]2)nc1	125.1	106.5	100.3	5.38*	-27.2	-4.9
CCN1CC=C2C(C#N)=C(N)C(C#N)(C#N)C(CCc3ccccc3)C2C1 (configuration not stated)	96.3	140.8*	3.9	0.44	4.0	-39.9
COc1cccc(/C=N/Nc2nn3cnnc3c3ccccc23)c1	91.0	78.2	-7.9	0.5	9.8	31.6
Cc1cccc(C(=O)NC2=NCCS2)c1	112.2	90.3	138.9*	3.32*	-15.2	13.6
CCCOc1ccc(C(=O)Nc2ccccc2[N+](=O)[O-])cc1	139.6*	84.0	114.0	.	-44.2	25.8
O=C(Nc1cccc(Br)c1)c1cc2ccccc2o1	141.8*	110.4	158.4*	5.71*	-45.5	-9.1
Cc1ccc(N=Nc2c(C)[nH]n(C(N)=S)c2=O)cc1	136.6*	126.3	47.8	2.65	-41.1	-30.2
CCOc1cc(Br)ccc1S(=O)(=O)NCc1ccccc1	97.4	92.5	-1.4	1.35	3.0	14.0
